Measurements reported in ChEMBL document CHEMBL2385079, “Design, synthesis and pharmacological characterization of analogs of 2-aminoethyl diphenylborinate (2-APB), a known store-operated calcium channel blocker, for inhibition of TRPV6-mediated calcium transport” (Bioorg Med Chem, 2013).
Activity calls are given as the source filed them. The rule behind the calls is not given here.

Key:
[1] = target: T1, Transient receptor potential cation channel subfamily V member 6 (Homo sapiens, UniProt Q9H1D0); assay: Inhibition of human TRPV6 transfected in HEK293 cells assessed as inhibition of Cd2+ influx after 5 mins by FLIPR assay; type: cell-based
T1 sequence (Q9H1D0 whole entry): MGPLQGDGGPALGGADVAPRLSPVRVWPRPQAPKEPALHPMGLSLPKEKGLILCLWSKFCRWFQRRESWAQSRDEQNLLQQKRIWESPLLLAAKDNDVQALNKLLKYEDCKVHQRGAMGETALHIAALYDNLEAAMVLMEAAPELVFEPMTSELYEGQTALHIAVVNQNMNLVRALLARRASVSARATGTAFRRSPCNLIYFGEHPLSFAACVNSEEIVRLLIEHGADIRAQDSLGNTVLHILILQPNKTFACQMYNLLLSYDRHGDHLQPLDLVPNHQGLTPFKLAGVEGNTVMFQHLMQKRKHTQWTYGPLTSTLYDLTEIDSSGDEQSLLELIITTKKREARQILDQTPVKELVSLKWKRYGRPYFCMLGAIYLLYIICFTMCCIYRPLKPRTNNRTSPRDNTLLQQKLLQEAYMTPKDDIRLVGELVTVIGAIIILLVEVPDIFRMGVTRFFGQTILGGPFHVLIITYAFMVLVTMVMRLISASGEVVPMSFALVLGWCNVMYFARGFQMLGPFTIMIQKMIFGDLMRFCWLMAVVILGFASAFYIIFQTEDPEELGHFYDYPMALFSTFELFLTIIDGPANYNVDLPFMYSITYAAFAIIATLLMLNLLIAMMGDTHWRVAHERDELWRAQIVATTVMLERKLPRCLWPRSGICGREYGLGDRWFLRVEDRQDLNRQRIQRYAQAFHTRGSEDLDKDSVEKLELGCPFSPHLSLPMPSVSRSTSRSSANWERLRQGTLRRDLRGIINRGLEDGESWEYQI
How it was run: (§1)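 HEK293 clone stably expressing RFP-tagged hTRPV6, made by Lipofectamine transfection, G418 selection and picking of red-fluorescent single-cell colonies. Cells plated at 40,000/well and used after 36 h, then loaded 1 h at 37 °C with Calcium-5 in nominally Ca2+-free Krebs buffer. After a 50 s baseline, compound is given for 5 min. Then 2 mM CaCl2 or 50 µM CdCl2 is added, and the initial rate of fluorescence increase is read by FLIPR Tetra. IC50 is the average of six independent experiments.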

ORAI 1/2/3 [2] = target: T2, ORAI 1/2/3 (Homo sapiens, UniProt Q96D31+Q96SN7+Q9BRQ5); assay: Inhibition of ORAl1/2/3 in HEK293 cells assessed as inhibition of Cd2+ influx after 10 mins by FLIPR assay in presence of thapsigargin; type: cell-based
How it was run: (§2)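 Untransfected HEK293 cells plated at 40,000 cells/well, used after 36 h and loaded 1 h at 37 °C with Calcium-5 dye in nominally Ca2+-free modified Krebs buffer (117 mM NaCl, 4.8 mM KCl, 1 mM MgCl2, 10 mM HEPES). After a 50 s baseline, compound is added together with 1 µM thapsigargin for 10 min. Ca2+ or Cd2+ is then added, and the rate of fluorescence rise is read by FLIPR Tetra (ex 470–495, em 515–575 nm). IC50 is the mean of six experiments.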

ORAI 1/2/3 [3] = target: T2, ORAI 1/2/3; assay: Inhibition of ORAl1/2/3 in HEK293 cells assessed as inhibition of Ca2+ influx after 10 mins by FLIPR assay in presence of thapsigargin; type: cell-based; how it was run: as §2
[4] = target: T1, Transient receptor potential cation channel subfamily V member 6; assay: Inhibition of human TRPV6 transfected in HEK293 cells assessed as inhibition of Ca2+ influx after 5 mins by FLIPR assay; type: cell-based; how it was run: as §1
[5] = target: T3, Transient receptor potential cation channel subfamily V member 6 (Homo sapiens) (UniProt Q9H1D0); assay: Inhibition of human TRPV6 transfected in HEK293 cells assessed as inhibition of Ca2+ influx up to 500 uM after 5 mins by FLIPR assay; type: cell-based; how it was run: as §1
T3 sequence (whole entry): T1 sequence (Q9H1D0 whole entry)

[6] = target: T3, Transient receptor potential cation channel subfamily V member 6 (Homo sapiens); assay: Inhibition of human TRPV6 transfected in HEK293 cells assessed as inhibition of Cd2+ influx up to 500 uM after 5 mins by FLIPR assay; type: cell-based; how it was run: as §1
ORAI 1/2/3 [7] = target: T2, ORAI 1/2/3; assay: Inhibition of ORAl1/2/3 in HEK293 cells assessed as inhibition of Ca2+ influx up to 500 uM after 10 mins by FLIPR assay in presence of thapsigargin; type: cell-based; how it was run: as §2
ORAI 1/2/3 [8] = target: T2, ORAI 1/2/3; assay: Inhibition of ORAl1/2/3 in HEK293 cells assessed as inhibition of Cd2+ influx up to 500 uM after 10 mins by FLIPR assay in presence of thapsigargin; type: cell-based; how it was run: as §2
[9] = Stability of the compound in CHCl3 by NMR analysis; type: physicochemical
HEK293 = assay: Selectivity ratio of IC50 for ORAl1/2/3 in HEK293 cells to IC50 for human TRPV6 transfected in HEK293 cells; type: cell-based
[10] = target: T3, Transient receptor potential cation channel subfamily V member 6 (Homo sapiens); assay: Ratio of 2-APB IC50 to compound IC50 for human TRPV6
[11] = target: T1, Transient receptor potential cation channel subfamily V member 6; assay: Inhibition of human TRPV6 transfected in HEK293 cells; type: cell-based; how it was run: as §1

Compound	IC50 [1] [µM]	IC50 (ORAI 1/2/3 [2]) [µM]	IC50 (ORAI 1/2/3 [3]) [µM]	IC50 [4] [µM]	other results
Cc1ccc(B(O)c2ccc(C)cc2)cc1	29	25.9	23	18.6	–
OB1c2ccccc2CCc2ccccc21	> 500	36.4	33.3	> 500	–
CB(O)O [METHANE BORONIC ACID]	–	> 500	> 500	–	inhibition [5]: inactive; inhibition [6]: inactive
c1ccc([B-]2(c3cccnc3)[NH2+]CCO2)cc1 (stereo unspecified)	–	–	–	–	inhibition (ORAI 1/2/3 [7]): inactive; inhibition [5]: inactive; inhibition (ORAI 1/2/3 [8]): inactive; inhibition [6]: inactive
OB(c1ccccc1)c1ccc(C(F)(F)F)cc1	12.5	–	–	11.3	–
C[N+]1(C)CCO[B-]1(c1ccccc1)c1ccccc1	19.8	5.1	8.9	63.6	–
OC(c1ccccc1)c1ccccc1 [DIPHENYLMETHANOL]	–	> 500	> 500	–	inhibition [5]: inactive; inhibition [6]: inactive
c1ccc(-c2ccc([B-]3(c4ccccc4)[NH2+]CCO3)cc2)cc1 (stereo unspecified)	51.3	7.7	13.4	72.3	–
NCCOC(c1ccccc1)c1ccccc1	> 500	184.2	106	159	–
OB(c1ccc(C(F)(F)F)cc1)c1ccc(C(F)(F)F)cc1	11.2	9.5	7.6	10.8	–
OB(O)c1ccccc1	–	–	–	–	inhibition (ORAI 1/2/3 [7]): inactive; inhibition [5]: inactive; inhibition (ORAI 1/2/3 [8]): inactive; inhibition [6]: inactive
CN(C)CCOC(c1ccccc1)c1ccccc1 [DIPHENHYDRAMINE]	–	> 500	> 500	–	inhibition [5]: inactive; inhibition [6]: inactive
CCCCc1ccc([B-]2(c3ccccc3)[NH2+]CCO2)cc1 (stereo unspecified)	12.1	2.4	3.5	14.3	–
c1ccc([B-]2(c3ccccc3)OC[C@@H]3CCC[NH+]32)cc1 (stereo partly specified)	28	10.2	8.9	18.8	–
O=C1O[B-](c2ccccc2)(c2ccccc2)[NH2+][C@H]1Cc1c[nH]c2ccccc12	–	14.7	6.9	–	inhibition [5]: inactive; inhibition [6]: inactive
COc1ccccc1[B-]1(c2ccccc2OC)[NH2+]CCO1	412	10.5	11.6	> 500	–
COc1ccc([B-]2(c3ccc(OC)cc3)[NH2+]CCO2)cc1	89.8	25.8	12.4	> 100	–
OB(c1ccccc1)c1ccc(Cl)cc1	12	6.4	21.8	9.7	–
c1ccc([B-]2(c3ccccc3)OCC[N+]23CCNCC3)cc1	24.3	2.2	6	15	–
c1ccc([B-]2(c3ccccc3)Oc3cccc4ccc[n+]2c34)cc1	–	–	–	–	inhibition (ORAI 1/2/3 [7]): inactive; inhibition [5]: inactive; inhibition (ORAI 1/2/3 [8]): inactive; inhibition [6]: inactive
FC(F)(F)c1ccc([B-]2(c3ccc(C(F)(F)F)cc3)[NH2+]CCO2)cc1	13.7	3.2	2.1	16.3	–

Compound	IC50 [1] [µM]	IC50 (ORAI 1/2/3 [2]) [µM]	IC50 (ORAI 1/2/3 [3]) [µM]	IC50 [4] [µM]	other results
OB(c1ccccc1)c1ccccc1 [DIPHENYL BORINIC ACID]	31.5	8.7	9.8	19.1	–
c1ccc([B-]2(c3ccccc3)[NH2+]CCS2)cc1	93.5	44.6	51.8	127	–
Fc1ccc([B-]2(c3ccc(F)cc3)[NH2+]CCO2)cc1	14.2	5.9	9	17	–
O=C1C[NH2+][B-](c2ccccc2)(c2ccccc2)O1	30.6	11	38.6	12.9	Stability [9]: Stable
c1ccc(B(OB(c2ccccc2)c2ccccc2)c2ccccc2)cc1	17.7	13.4	11.4	19.2	–
Cc1ccc([B-]2(c3ccccc3)[NH2+]CCO2)s1 (stereo unspecified)	10	25.2	30.9	12.3	Ratio IC50 (HEK293): 2.5
Fc1ccc([B-]2(c3ccccc3)[NH2+]CCO2)cc1 (stereo unspecified)	33.6	9.8	9.3	18.8	–
Cc1ccc([B-]2(c3ccccc3)[NH2+]CCO2)cc1 (stereo unspecified)	12.9	2.7	8.6	18.9	–
OB(c1ccc(F)cc1)c1ccc(F)cc1	61.6	17.1	26.6	37.1	–
Cc1ccc([B-]2(c3ccc(C)cc3)[NH2+]CCO2)cc1	17.1	7.4	1.6	14.4	–
Cc1ccccc1[B-]1(c2ccccc2)[NH2+]CCO1 (stereo unspecified)	67.9	9.9	10	31.1	–
c1ccc(OB(Oc2ccccc2)Oc2ccccc2)cc1	–	–	–	–	inhibition (ORAI 1/2/3 [7]): inactive; inhibition [5]: inactive; inhibition (ORAI 1/2/3 [8]): inactive; inhibition [6]: inactive
OB(O)O	–	–	–	–	inhibition (ORAI 1/2/3 [7]): inactive; inhibition [5]: inactive; inhibition (ORAI 1/2/3 [8]): inactive; inhibition [6]: inactive
O=C1O[B-](c2ccccc2)(c2ccccc2)[NH2+][C@H]1CO	20.2	9.8	40.5	36.6	Stability [9]: Stable
c1ccc([B-]2(c3ccccc3)OCc3cccc[n+]32)cc1	41.5	10.2	10.7	34.9	–
COc1ccccc1B(O)c1ccccc1OC	> 500	11.8	13.2	> 500	–
Ic1ccc([B-]2(c3ccccc3)[NH2+]CCO2)cc1 (stereo unspecified)	5.2	7.2	2.8	5.4	Ratio IC50 [10]: 4
c1ccc([B-]2(c3ccccc3)[NH2+]CCO2)cc1	24.5	11.9	22.9	20.7	IC50 [11]: 22 µM
c1ccc([B-]2(c3ccccc3)[NH2+]CCCO2)cc1	28.1	8.2	7.9	16.2	–
c1ccc([B-]2(c3ccccc3)OC[C@H]3CCC[NH+]32)cc1 (stereo partly specified)	30.6	10.1	8	18.5	–
Brc1ccc([B-]2(c3ccccc3)[NH2+]CCO2)cc1 (stereo unspecified)	9.8	4.9	3.4	13.2	–
